Published values gathered from unrelated publications.
Each line is one published result; the experiments were not run side by side. Converted amounts (≈) assume the structure as drawn.

Clc1ccccc1C(c1ccccc1)(c1ccccc1)n1ccnc1
MIC (Cryptococcus neoformans; microbial growth; clinical isolate): 4 µg/mL (≈ 11.6 µM)

COc1ccc2c(C(=O)c3c(F)c(F)c(F)c(F)c3F)c(-c3ccc(OC)c(O)c3)[nH]c2c1
IC50 (tubulin polymerisation, inhibitor, absorbance): > 20000 nM

COC1=CC(=O)c2ccccc2C1=O
MIC (Nakaseomyces glabratus; microbial growth, broth dilution; ATCC2001; 24 h): 25 µg/mL (≈ 133 µM)

Cc1nn(-c2ccccc2)c2c1C(c1ccc(O)cc1)N(C(=O)c1ccncc1)N2 (stereo not shown)
MIC (Cryptococcus neoformans; microbial growth; clinical isolate): > 100 µg/mL

COc1cc2nc(N3CCN(C(=O)C4COc5ccccc5O4)CC3)nc(N)c2cc1OC (stereo not shown)
IC50 (CNE-2; cell growth or viability, MTT; 48 h): 30700 nM

Cc1nn(-c2ccccc2)c2c1C(c1ccco1)N(C(=O)c1ccncc1)N2 (stereo not shown)
MIC (Cryptococcus neoformans; microbial growth; clinical isolate): 2 µg/mL (≈ 5.39 µM)

Nc1ccc(/C=C/C(=O)N2CCc3c(oc4c(-c5ccc(F)cc5)cc(-c5ccc(C(=O)N6C[C@@H]7[C@H](C6)C7(F)F)nn5)cc34)C2)cn1
IC50 (ASPC1; cell growth or viability, CCK-8; 72 h): 260 nM

C=CC(=O)NC1CCN(c2ncc3ncnc(Nc4ccc(Oc5ccc6c(c5)ncn6C)c(C)c4)c3n2)CC1
EC50 (SNU-182; cell growth or viability): 0.191 nM

C=CCc1ccc(O)c(OC)c1
MFC (Cryptococcus neoformans; microbial killing, broth dilution; clinical isolate): 400 µg/mL (≈ 2440 µM)

C=C(F)C(=O)N1CCN(c2nc(OC[C@@H]3CCCN3C)nc3c2CCN(c2cccc4cccc(Cl)c24)C3)C[C@@H]1CC#N
IC50 (SW756; cell growth or viability, ATP luminescence): 888 nM

CC(C)=CCCC(C)=CC=O (mixture of isomers)
MFC (Cryptococcus neoformans; microbial killing, broth dilution; clinical isolate): 1600 µg/mL

Cc1nn(-c2ccccc2)c2c1C(c1c[nH]c3ccccc13)N(C(=O)c1ccncc1)N2 (stereo not shown)
MIC (Cryptococcus neoformans; microbial growth; clinical isolate): 4 µg/mL (≈ 9.51 µM)

C=CC(=O)N1CCN(c2nc(=O)n(-c3c(C)ccnc3C(C)C)c3nc(-c4c(O)cccc4F)c(F)cc23)[C@@H](C)C1
IC50 (NCI-H358; cell growth or viability, ATP luminescence): 44.1 nM
